Shown are actives, neighbours in structure and some others; about 2.2% of the full set was active somewhere.
PfM18AAP inh-1: PfM18AAP inhibitors, malaria aminopeptidase, primary screen, biochemical, QFRET, recombinant enzyme. 290,000 tested, 1.2% active. M18 aspartyl aminopeptidase (Plasmodium falciparum 3D7). AID 1822, 2009. H-Glu-NHMec fluorogenic cleavage. inhibition, % at 7.35 µM;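 active = inhibition above the campaign mean inhibition over all tested compounds plus 3 SD, cut at about 28% in these data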;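 note: 0% = plate median of test compound wells and 100% = 2 mM ZnCl2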
PfGluPho inh: PfG6PD enzyme inhibitors, primary screen, biochemical, fluorescence intensity, uHTS; 350,000 tested, 0.78% active; inhibition, % at 20 µM; glucose-6-phosphate dehydrogenase-6-phosphogluconolactonase (Plasmodium falciparum 3D7); PfGluPho enzyme, NADPH resazurin-diaphorase fluorescence;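 active = inhibition reaching at least a set limit at 20 µM in the primary screen, cut at about 59% in these data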;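 note: 0% = DMSO wells with substrate and 100% = DMSO wells lacking glucose-6-phosphate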
HKDC1 inh: HKDC1 hexokinase inhibitors, primary screen, biochemical, fluorescence, uHTS. inhibition, % at 20 µM. Q2TB90. 340,000 tested, 0.16% active. AID 493160, 2011. recombinant HKDC1, G6PDH/diaphorase resazurin coupled fluorescence;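 active = inhibition above about 35% when tested at 20 µM, limit read from the data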;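 note: plate controls were DMSO wells with enzyme for no effect and DMSO wells lacking enzyme for full effect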
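test system = in-house recombinant HK5 (HKDC1) enzyme | amount = HKDC1 at 5 µg/mL | control set = DMSO-enzyme wells negative, buffer-substituted wells positive | compound = one dose of 20 µM, 1% DMSO | schedule = reaction time 90 min, room temperature, protected from light | technique = resorufin fluorescence at 613 nm | reagent = glucose with 1 mM ATP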
Neddylation inh: inhibitors of cullin neddylation, primary screen, biochemical, TR-FRET, uHTS, NAE and Ubc12 | 360,000 tested, 0.58% active | inhibition, % at 25 µM | AID 651699, 2012; in the data active = inhibition above about 36%
Target sequence (P61081 whole entry, looked up): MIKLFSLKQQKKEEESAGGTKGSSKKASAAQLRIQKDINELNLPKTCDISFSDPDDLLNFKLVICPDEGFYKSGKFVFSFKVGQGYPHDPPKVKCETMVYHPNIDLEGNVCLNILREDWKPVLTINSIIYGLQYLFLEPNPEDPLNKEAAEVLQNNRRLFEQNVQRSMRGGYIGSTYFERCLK
Target sequence (Q13564 whole entry, looked up): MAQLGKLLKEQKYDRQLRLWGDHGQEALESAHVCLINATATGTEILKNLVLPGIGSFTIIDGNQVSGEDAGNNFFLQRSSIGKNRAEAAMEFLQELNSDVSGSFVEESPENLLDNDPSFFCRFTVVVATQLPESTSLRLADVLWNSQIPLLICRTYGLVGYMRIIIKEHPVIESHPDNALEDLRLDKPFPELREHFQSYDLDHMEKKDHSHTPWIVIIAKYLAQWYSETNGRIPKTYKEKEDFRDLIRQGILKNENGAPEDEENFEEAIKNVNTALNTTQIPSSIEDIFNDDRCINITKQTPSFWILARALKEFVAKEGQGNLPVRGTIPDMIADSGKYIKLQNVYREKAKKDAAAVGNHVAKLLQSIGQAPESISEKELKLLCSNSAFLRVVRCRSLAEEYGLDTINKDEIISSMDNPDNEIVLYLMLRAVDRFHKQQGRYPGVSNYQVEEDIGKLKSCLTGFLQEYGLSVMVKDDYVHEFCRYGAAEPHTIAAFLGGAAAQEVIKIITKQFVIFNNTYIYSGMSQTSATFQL
PfM18AAP inh-2: PfM18AAP inhibitors, malaria aminopeptidase, confirmation, biochemical, QFRET, recombinant enzyme, triplicate | shares compounds with PfM18AAP inh-1 | H-Glu-NHMec fluorogenic cleavage | inhibition, % at 7.35 µM | 2,400 tested, 28% active | AID 2170, 2009;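 active = mean inhibition over replicate wells above the hit cutoff set for the earlier primary screen, cut at about 29% in these data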;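 note: 0% = median of test compound wells and 100% = 2 mM ZnCl2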
CTSL1 confirm: cathepsin L1 inhibitors, retest, confirmation, counter-screen for PFM18AAP inhibitor project, biochemical, QFRET, triplicate; shares compounds with PfM18AAP inh-1; purified cathepsin L1, Z-Leu-Arg-MCA fluorescence; inhibition, % at 5.96 µM; 2,400 tested, under 10 active; AID 2178, 2009;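 active = average inhibition across replicates above the hit cutoff set in the earlier primary screen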;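 note: 0% = median of test compound wells and 100% = Z-Phe-Ala-diazomethylketone 1 µM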
The depositor's hits bear a star; . = no result given.

SMILES | PfM18AAP inh-1 | PfGluPho inh | HKDC1 inh | Neddylation inh | PfM18AAP inh-2 | CTSL1 confirm
O=C(N/N=C/c1ccccc1C(=O)O)c1ccccc1Br | 13 | -3 | 0 | 1 | . | .
CNC(=S)n1cnc(N)n1 | 40* | -10 | -2 | 1 | -34 | 0
O=C(/C(=N/N=C/c1ccc(O)c(O)c1)c1ccccc1)c1ccccc1 | 48* | -16 | -3 | -9 | 30* | 3
Cc1ccc(S(=O)(=O)N2CCN(C(=S)NCc3ccc4c(c3)OCO4)CC2)cc1 | 5 | 10 | -5 | -3 | . | .
O=C(Nc1nnc(Cc2ccccc2)s1)c1ccco1 | -8 | -20 | -13 | 10 | . | .
CCCCn1c(O)c(/C=C2\C=Nc3ccccc32)c(=O)[nH]c1=O | 40* | 7 | 8 | 2 | 13 | 2
O=C(N/N=C/c1ccc(O)c(O)c1)c1ccc(-n2cnnn2)cc1 | . | 15 | 7 | -31 | . | .
CC(=O)c1ccc(NC(=O)/C(=C\c2ccco2)NC(=O)c2ccco2)cc1 | 7 | 7 | -2 | -8 | . | .
Cc1ccc(O)c(Nc2c3ccccc3nc3ccccc23)c1 | 43* | 3 | 6 | -2 | -48 | 5
NC(=O)NC(=O)C(Nc1ccc(N2CCCCC2)cc1)c1ccccc1 (stereo unspecified) | 41* | 32 | 1 | 11 | -35 | -5
CCn1c(/C=N/n2cnnc2)nc2ccccc21 | 48* | 6 | -7 | . | -42 | -5
COc1ccccc1C(=O)N1CCN(C(=O)c2oc3c(C)c(C)ccc3c2C)CC1 | . | -10 | . | -32 | . | .
CCc1nnc(NC(=O)COc2ccc3c(c2)OCO3)s1 | 1 | 8 | 0 | 1 | . | .
O=C1Nc2ccccc2/C1=N\N=C\c1ccc(O)c(O)c1 | 48* | -26 | 2 | -4 | 47* | 11
CC(C)NC(=O)Nc1n[nH]c(Nc2ccc(Cl)cc2)n1 | 40* | 2 | 2 | -13 | 9 | -3
Cc1[nH][nH]c(=O)c1C(c1ccc(O)c([N+](=O)[O-])c1)c1c(C)[nH][nH]c1=O | 31* | 8 | -6 | -31 | . | .
Cc1ccc(C(=O)n2cnnc2N)cc1C | 44* | 17 | 6 | 0 | 57* | -1
Cc1ccc(Cc2c(-c3cccc(Cl)c3)nc3ccc(Cl)cn23)cc1 | . | . | . | -28 | . | .
Cc1cccn2cc(CSc3nnc(Nc4ccc(C(C)C)cc4)s3)nc12 | 6 | 11 | -9 | 8 | . | .
O=C(CN1c2cccc3cccc(c23)S1(=O)=O)NC1CCCCC1 | . | -8 | 5 | 38 | . | .
O=C(COC(=O)/C=C/c1ccccc1)NCC1CCCO1 (stereo unspecified) | 3 | 9 | 7 | -4 | . | .
Cn1cnnc1SCC(=O)Nc1ccc(N2CCCCC2)cc1 | . | 13 | -2 | -7 | . | .
COc1ccc(OC)c(-c2c3cc(O)c(=O)cc-3oc3cc(O)c(O)cc23)c1 | 45* | 37 | 34 | -14 | 26 | 4
Oc1ccc(/C=N/Nc2nc(N3CCCC3)nc(N3CCCC3)n2)cc1O | 54* | 21 | 1 | 10 | 28* | 5
Cc1ccc(-c2n[nH]c(=S)n2-c2ccccc2)cc1 | 22 | 32 | 1 | -9 | . | .
SMILES | PfM18AAP inh-1 | PfGluPho inh | HKDC1 inh | Neddylation inh | PfM18AAP inh-2 | CTSL1 confirm
Cc1ccc(S(=O)(=O)N2C(=O)CCC2C(=O)Nn2cnnc2)cc1 (stereo unspecified) | 66* | -9 | -5 | -3 | 32* | -3
CCOC(=O)N1CCC(NC(=O)CC2C(=O)NCCN2Cc2ccccc2)CC1 (stereo unspecified) | -4 | 13 | -3 | 13 | . | .
COc1ccc(-c2ccc(SCC(=O)NCc3ccco3)nn2)cc1 | -7 | 8 | -11 | 13 | . | .
Oc1ccc(/C=N/N=C/c2ccc(O)c(O)c2)cc1O | 81* | 17 | 2 | -37 | 76* | 6
O=C(c1ccco1)N(CCO)Cc1cc2cc3c(cc2[nH]c1=O)OCO3 | -9 | -12 | -2 | 30 | . | .
COc1cc(CNc2ccc(CNc3ncn[nH]3)cc2)ccc1OCc1ccccc1 | 47* | 25 | -2 | 1 | -5 | 4
Oc1ccc(-c2nc3ccccc3s2)c(O)c1 | 4 | -3 | -2 | 31 | . | .
COc1cc(C(c2c(C)[nH][nH]c2=O)c2c(C)[nH][nH]c2=O)cc(OC)c1OC | 35* | 3 | 0 | -1 | 6 | -2
CSc1ncccc1C(=O)NNc1cc(Cl)ccc1Cl | 33* | 37 | 5 | 5 | -1 | 0
O=C(CSc1nnnn1-c1ccc(F)cc1)c1ccc(O)c(O)c1 | 47* | -26 | -6 | -7 | 28* | -5
O=C(Nn1c(O)c(C=C2N=c3ccccc3=N2)sc1=S)c1ccc(Cl)cc1 | 25 | 19 | 9 | 9 | . | .
CC(C)(C)c1ccc(O)c(N=Cc2cc3c(cc2[N+](=O)[O-])OCO3)c1 | 36* | 38 | 5 | -10 | 90* | 1
Fc1cccc(NC(=S)NNc2ccccc2)c1 | 38* | 28 | 1 | -5 | -14 | -6
Oc1c(C(c2ccc(F)cc2)N2CCc3ccccc3C2)sc2ncnn12 (stereo unspecified) | 53* | 32 | 2 | -4 | 25 | -5
O=C(CSc1ccccn1)N1CCN(c2ccc(Cl)cc2)CC1 | 33* | 4 | 4 | 5 | -30 | 0
Cc1cc(=O)c(C(=O)O)nn1-c1ccccc1F | -8 | 6 | -3 | 7 | . | .
CC(=O)Oc1ccc(/C=c2\sc3ncnn3c2=O)cc1 | 35* | -14 | 5 | 1 | -11 | -7
Cc1cnc(C(=O)OCc2cc(=O)n3c(C)cccc3n2)cn1 | . | 12 | -6 | -21 | . | .
CCN(CC)c1ccc(NS(=O)(=O)c2ccc(-c3ccc(=O)[nH]n3)o2)c(C)c1 | 45* | 37 | 2 | -13 | 12 | -1
O=C(CC1Sc2ccccc2NC1=O)Nc1cccc(C(=O)O)c1 (stereo unspecified) | 41* | 10 | -1 | 5 | 25 | -4
CCn1c(SCC(=O)NC(=O)c2ccccc2OC)nc2ccccc21 | 2 | 9 | -5 | 1 | . | .
CC(=O)Oc1ccc(C(=O)OCC(=O)c2c(N)n(C)c(=O)n(C)c2=O)cc1OC(C)=O | 43* | -27 | -6 | -9 | 1 | -5
N#Cc1c(/N=C/c2ccco2)sc2c1CCCCC2 | 35* | 15 | 3 | -8 | -31 | 2
CC(=O)Nc1ccc(NC(=O)C(C)Sc2nnc(C3CC3)n2-c2ccccc2)cc1 (stereo unspecified) | . | -8 | 1 | 2 | . | .
Nc1ccc(C(=O)Oc2ccc([N+](=O)[O-])cc2)c(O)c1 | 19 | . | . | . | -52 | -3
